An excerpt weighted towards active compounds, which were near 3.4% of everything screened.
rRNA inh HTS: inhibitors of bacterial rRNA selective over humanized ribosomes | E. coli WT GFP vs humanized-ribosome RFP mutants, fluorescence, 24 h; stronger effect = lower value; DMSO median 0, no signal -100 | GFP signal change (wild-type ribosome), % (concentration not given with the values) | hit rate 1.6% among 350,000;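 active = significant combined selectivity score with lowered wild-type GFP, culture density cut under 30%, mutant RFP and density less affected; inactive = any of these conditions unmet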
MLL AF4-AF9 inh: blocks AF4 peptide binding to human AF9. hit rate 0.47% among 350,000. AlphaScreen, biotin-AF4 peptide binding to FLAG-AF9. AID 651704. inhibition, % at 10 µM. P42568;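 active = every replicate reaching a set inhibition limit, whatever the replicate mean, cut at about 25% in these data; inconclusive = mean inhibition reaches that limit but some replicates miss it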
S100A4 MyoIIA: inhibitors of human S100A4 binding to myosin IIA peptide | hit rate 0.14% among 360,000 | inhibition, % at 10.7 µM | P26447 | AID 652163 | S100A4/TAMRA-MyoIIA peptide fluorescence polarization;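 active = mean inhibition of at least 70% across replicates, with every replicate also reaching that level; inconclusive = mean inhibition reaches 70% but some replicates fall short; inactive = mean inhibition below 70%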
Target sequence (P26447 whole entry, looked up): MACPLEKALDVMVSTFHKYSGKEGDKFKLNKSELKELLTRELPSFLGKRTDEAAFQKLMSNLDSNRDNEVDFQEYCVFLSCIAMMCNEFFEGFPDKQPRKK
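Material: S100A4 monomer (human). Medium: Calcium-containing HEPES buffer, pH 7.2. Probe or stimulus: labelled myosin peptide probe, 5 nM. Compound dosing: one concentration per compound. Timing: polarization read 5 min after assay mix addition, stable 5–60 min. Benchmarks: DMSO as neutral control, TFP as positive control.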
ERAP1 HTS inh: ERAP1 (human) enzyme inhibition. AID 652197. recombinant ERAP1, Leu-AMC fluorescence, 60 min. inhibition, % at 10.7 µM. hit rate 0.15% among 340,000. Q9NZ08;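 active = mean replicate inhibition of at least 30%, or all replicates individually reaching that 30% level; inactive = mean below 30% and not every replicate reaching it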
E-sel inducer: induces E-selectin expression in human endothelial cells; HUVEC E-selectin immunofluorescence imaging; normalized: neutral wells 0, TNF-alpha wells 100; activation, % at 7.58 µM; hit rate 0.37% among 260,000; AID 686992;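 active = mean E-selectin-positive cell signal at least 10% of the positive control, reached in at least 60% of replicates, without over 20% cell loss; inconclusive = no rule given, readout overlaps actives, possibly toxicity-flagged; inactive = the rest, including those meeting only one limit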
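Material: HUVEC primary endothelial cells; Amount: 3,000 cells per well; Dosing: single concentration; Medium: EGM-2 growth medium on 0.1% gelatin-coated wells; Read-out basis: percent E-selectin-positive cells; Signal: immunofluorescence imaging; Control set: TNF-alpha, DMSO.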
SIRT5 block: blocks human SIRT5 desuccinylation of peptide. AID 652115. Q9NXA8. hit rate 1.1% among 330,000. Purified SirT5, succinyl-peptide AMC, trypsin-coupled fluorescence. inhibition, % at 15 µM; in the data active = inhibition above about 15%; inconclusive = no clear call, values can overlap the other calls
Target sequence (Q9NXA8 whole entry, looked up): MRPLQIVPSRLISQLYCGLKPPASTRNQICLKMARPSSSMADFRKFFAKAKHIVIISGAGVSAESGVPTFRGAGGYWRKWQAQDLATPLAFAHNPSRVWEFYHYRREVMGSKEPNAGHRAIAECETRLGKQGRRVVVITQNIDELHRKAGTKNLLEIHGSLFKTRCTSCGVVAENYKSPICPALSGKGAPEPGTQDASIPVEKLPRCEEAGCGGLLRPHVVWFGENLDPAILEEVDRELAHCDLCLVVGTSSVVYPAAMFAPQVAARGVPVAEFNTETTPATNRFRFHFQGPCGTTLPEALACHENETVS
A number is an active result; n = inactive; u = inconclusive; x = not tested or not shown.

SMILES | rRNA inh HTS | MLL AF4-AF9 inh | S100A4 MyoIIA | ERAP1 HTS inh | E-sel inducer | SIRT5 block
COc1ccc(NC(=O)CSc2nc(C)cs2)c(OC)c1 | n | n | n | x | n | x
O=[N+]([O-])c1ccc2c(c1)nc1n2CCCCC1 | n | n | n | n | x | 17
O=c1cc(OCc2ccccc2)cc[nH]1 | n | 75 | n | n | x | n
C[C@H]1CN([C@@H](C)CO)C(=O)c2cc(NC(=O)Cc3ccccc3)ccc2O[C@@H]1CN(C)CC1CC1 | n | n | n | n | n | x
C[C@@H]1CN([C@@H](C)CO)C(=O)c2cc(NC(=O)Nc3ccccc3)ccc2O[C@@H](C)CCCCO[C@H]1CN(C)S(=O)(=O)c1ccc(F)cc1 | n | n | n | n | n | n
CO[C@H]1CC[C@H]2CCN(C)C(=O)[C@@H](C)[C@H](OC)CN(C)C(=O)c3cc(C#N)ccc3OC[C@H]1O2 | n | n | 98 | n | n | n
COCC(=O)N1C[C@@H](C)[C@@H](OC)CN(C)C(=O)c2cc(NC(=O)c3cc(C)on3)ccc2OC[C@@H]1C | n | n | n | n | n | n
CN1C(=O)c2cc(NC(=O)c3cccc(F)c3)ccc2OC[C@H]2O[C@@H](CC(=O)N3CCc4ccccc4C3)CC[C@@H]21 | -26 | n | n | n | n | n
C[C@H](CO)N1C[C@H](C)[C@@H](CN(C)C(=O)NC2CCCCC2)OCCCC[C@H](C)Oc2ccc(NS(=O)(=O)c3cccs3)cc2C1=O | n | n | n | n | n | n
C[C@@H]1CN([C@@H](C)CO)C(=O)Cc2cc(N(C)C)ccc2O[C@H]1CN(C)Cc1ccc(-c2ccccc2)cc1 | n | 74.0 | n | n | n | n
Cc1[nH]c2ccccc2c1/C=N/NC(=O)c1cc(-c2ccccc2)n[nH]1 | -23 | n | n | n | n | n
O=C(NC1CCCC1)C1C(c2ccc(C(F)(F)F)cc2)=Nc2ccccc2N1C(=O)c1ccccc1 (centres undefined) | n | n | n | x | 136 | n
C[C@H]1CN([C@@H](C)CO)C(=O)c2cccc(NC(=O)C3CCOCC3)c2O[C@H]1CN(C)Cc1ccncc1 | n | n | n | n | n | n
O=C(Nc1nccs1)C(F)(F)C(F)(F)C(F)(F)C(=O)Nc1nccs1 | -26.9 | n | n | n | n | n
C[C@@H]1CN([C@@H](C)CO)C(=O)c2cc(NS(=O)(=O)c3cn(C)cn3)ccc2O[C@@H](C)CCCCO[C@@H]1CN(C)C(=O)CCC(F)(F)F | n | n | n | n | n | n
O=C(Nc1ccc2c(c1)CCC2)c1cccc(OC(F)F)c1 | -24 | n | n | n | n | n
O=C(CNS(=O)(=O)c1ccccc1)NCC(=O)N1CCCCC1 | n | n | n | n | n | 15
O=C(N[C@@H]1CC[C@H](CCNC(=O)C2CCOCC2)O[C@@H]1CO)c1ccccn1 | n | n | n | n | n | n
O=S(=O)(Nc1ccc(S(=O)(=O)N2CCCCCC2)cc1)c1cccs1 | n | n | n | n | x | n
C[C@@H]1CCCCO[C@H](CN(C)S(=O)(=O)c2ccc(Cl)cc2)[C@@H](C)CN([C@@H](C)CO)C(=O)c2cc(NS(=O)(=O)c3cn(C)cn3)ccc2O1 | n | n | n | n | n | n
CCOc1ccccc1N/C(=C(/C(Cl)=C(Cl)Cl)[N+](=O)[O-])n1cncn1 | -25 | n | n | n | x | n
O=C(N/N=C/c1cccc(O)c1)NC1CCCCC1 | -25 | n | n | n | n | n
CC1CCC(C(C)C)C(OC(=O)Cn2c(-c3ccc(Cl)cc3)[n+](C)c3ccccc32)C1 (centres undefined) | n | n | n | 31 | n | n
C[C@@H]1CN([C@@H](C)CO)C(=O)c2cccc(NC(=O)c3cnccn3)c2O[C@@H]1CN(C)Cc1ccc(Oc2ccccc2)cc1 | n | n | n | n | n | n
COc1ccc2c3c(n(C)c2c1)[C@@H](CO)N(C(=O)C1CCC1)CC31CCN(Cc2cccc(F)c2)CC1 | n | 29 | n | n | n | n
SMILES | rRNA inh HTS | MLL AF4-AF9 inh | S100A4 MyoIIA | ERAP1 HTS inh | E-sel inducer | SIRT5 block
CSc1nc2ccc(NS(=O)(=O)c3ccc(Br)s3)cc2s1 | -43.8 | x | n | n | n | n
CC1CCCN(C(C(=O)Nc2ccc3c(c2)OCO3)c2ccccc2)C1 (centres undefined) | n | n | n | x | n | x
C[C@@H]1CN([C@H](C)CO)C(=O)Cc2cc(NC(=O)Cc3cn(C)c4ccccc34)ccc2O[C@H]1CN(C)Cc1ccc2c(c1)OCO2 | n | n | n | n | x | n
C[C@@H]1CN([C@H](C)CO)C(=O)c2cccc(NS(=O)(=O)c3cn(C)cn3)c2O[C@H]1CN(C)Cc1ccncc1 | n | n | n | n | n | n
C[C@@H]1CN([C@@H](C)CO)C(=O)c2cccc(NS(=O)(=O)c3cccs3)c2O[C@@H]1CN(C)C(=O)NC1CCCCC1 | n | n | n | n | n | n
C[C@H]1CN([C@@H](C)CO)C(=O)c2cc(NC(=O)Cn3cnnn3)ccc2O[C@H]1CN(C)S(=O)(=O)c1ccccc1 | n | n | n | n | 36.0 | n
O=C(Nc1nnc(S(=O)(=O)N2CCOCC2)s1)c1ccccc1 | n | 47.1 | n | n | n | n
